Legend:
[1] = Growth inhibition of human NCI-ADR-RES cells assessed as cell growth at 10^-5 M after 48 hrs by sulforhodamine B assay relative to control; assay type: functional; conditions: read-out: Activity
Summary of the method: (§1)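 NCI-60 single-dose screen at 10^-5 M. Cells grown in RPMI 1640 with 5% FBS and 2 mM L-glutamine, plated at 5,000–40,000 cells/well according to doubling time, and preincubated 24 h at 37°C, 5% CO2. Compound dissolved in DMSO and added. Exposure 48 h. Adherent cells fixed with cold TCA (10% final), suspension cells with 16% final TCA. Read-out is 0.4% SRB staining, dye solubilised in 10 mM Tris, absorbance at 515 nm. Percent growth is calculated against the time-zero plate and untreated control.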

U-251 = assay: Growth inhibition of human U251 cells assessed as cell growth at 10^-5 M after 48 hrs by sulforhodamine B assay relative to control; assay type: functional; conditions: U-251, 48 h, read-out: Activity
Summary of the method: (§2)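 NCI-60 single-dose screen, 10^-5 M final. Cells grown in RPMI 1640 with 5% FBS and 2 mM L-glutamine, seeded at 5,000–40,000 cells/well by doubling time. Preincubated 24 h at 37°C, 5% CO2. Compound in DMSO, diluted in medium with gentamicin, then 48 h exposure. Fixed with cold TCA, SRB stained, A515 read. Percent growth vs untreated control, time-zero plate corrected.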

[2] = Growth inhibition of human Hs 578T cells assessed as cell growth at 10^-5 M after 48 hrs by sulforhodamine B assay relative to control; assay type: functional; conditions: read-out: Activity; summary of the method: as §1
COLO 205 = assay: Growth inhibition of human COLO205 cells assessed as cell growth at 10^-5 M after 48 hrs by sulforhodamine B assay relative to control; assay type: functional; conditions: COLO 205, 48 h, read-out: Activity; summary of the method: as §1
MDA-MB-435 = assay: Growth inhibition of human MDA-MB-435 cells assessed as cell growth at 10^-5 M after 48 hrs by sulforhodamine B assay relative to control; assay type: functional; conditions: MDA-MB-435, 48 h, read-out: Activity; summary of the method: as §1
Cathepsin K = target: T1, Cathepsin K (Homo sapiens, UniProt P43235); assay: Inhibition of human cathepsin K
T1 sequence (P43235 whole entry): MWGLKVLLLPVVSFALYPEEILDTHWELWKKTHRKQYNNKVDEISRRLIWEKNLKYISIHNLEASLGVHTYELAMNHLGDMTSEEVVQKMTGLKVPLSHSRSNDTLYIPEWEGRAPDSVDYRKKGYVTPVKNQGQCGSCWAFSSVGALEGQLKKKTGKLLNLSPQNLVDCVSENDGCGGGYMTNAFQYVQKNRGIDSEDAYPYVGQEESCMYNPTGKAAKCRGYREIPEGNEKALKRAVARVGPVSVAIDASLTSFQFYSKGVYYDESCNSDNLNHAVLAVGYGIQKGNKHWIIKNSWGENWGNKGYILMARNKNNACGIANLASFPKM

MOLT-4 = assay: Growth inhibition of human MOLT4 cells assessed as cell growth at 10^-5 M after 48 hrs by sulforhodamine B assay relative to control; assay type: functional; conditions: MOLT-4, 48 h, read-out: Activity; summary of the method: as §1
Malme-3M = assay: Growth inhibition of human MALME-3M cells assessed as cell growth at 10^-5 M after 48 hrs by sulforhodamine B assay relative to control; assay type: functional; conditions: read-out: Activity; summary of the method: as §1
786-0 = assay: Growth inhibition of human 786-0 cells assessed as cell growth at 10^-5 M after 48 hrs by sulforhodamine B assay relative to control; assay type: functional; conditions: 786-0, 48 h, read-out: Activity; summary of the method: as §1
HCT-15 = assay: Growth inhibition of human HCT15 cells assessed as cell growth at 10^-5 M after 48 hrs by sulforhodamine B assay relative to control; assay type: functional; conditions: HCT-15, 48 h, read-out: Activity; summary of the method: as §1
[3] = target: T2, Leukotriene A-4 hydrolase (Homo sapiens, UniProt P09960); assay: Inhibition of human leukotriene A-4 hydrolase
T2 sequence (P09960 whole entry): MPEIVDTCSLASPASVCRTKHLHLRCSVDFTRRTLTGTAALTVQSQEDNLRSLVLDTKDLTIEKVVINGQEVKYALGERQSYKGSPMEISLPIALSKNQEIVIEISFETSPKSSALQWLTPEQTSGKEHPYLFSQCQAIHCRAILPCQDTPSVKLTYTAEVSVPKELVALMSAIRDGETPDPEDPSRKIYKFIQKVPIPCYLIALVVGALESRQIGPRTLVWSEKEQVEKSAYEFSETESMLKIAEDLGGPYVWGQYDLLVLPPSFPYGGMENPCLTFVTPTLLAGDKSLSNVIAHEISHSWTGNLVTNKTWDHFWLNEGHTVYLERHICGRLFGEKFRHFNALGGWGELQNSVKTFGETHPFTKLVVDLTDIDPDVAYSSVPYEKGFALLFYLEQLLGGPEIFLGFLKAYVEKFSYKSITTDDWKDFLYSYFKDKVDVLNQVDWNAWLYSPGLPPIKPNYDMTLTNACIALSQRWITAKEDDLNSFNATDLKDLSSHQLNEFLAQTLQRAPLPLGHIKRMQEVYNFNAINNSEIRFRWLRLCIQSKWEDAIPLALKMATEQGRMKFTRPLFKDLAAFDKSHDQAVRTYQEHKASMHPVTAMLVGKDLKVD

NCI-H460 = assay: Growth inhibition of human NCI-H460 cells assessed as cell growth at 10^-5 M after 48 hrs by sulforhodamine B assay relative to control; assay type: functional; conditions: NCI-H460, 48 h, read-out: Activity; summary of the method: as §1
UACC-62 = assay: Growth inhibition of human UACC62 cells assessed as cell growth at 10^-5 M after 48 hrs by sulforhodamine B assay relative to control; assay type: functional; conditions: UACC-62, 48 h, read-out: Activity; summary of the method: as §2
K562 = assay: Growth inhibition of human K562 cells assessed as cell growth at 10^-5 M after 48 hrs by sulforhodamine B assay relative to control; assay type: functional; conditions: K562, 48 h, read-out: Activity; summary of the method: as §1
Vitamin D3 receptor = target: T3, Vitamin D3 receptor (Homo sapiens, UniProt P11473); assay: Inhibition of human vitamin D3 receptor
T3 sequence (P11473 whole entry): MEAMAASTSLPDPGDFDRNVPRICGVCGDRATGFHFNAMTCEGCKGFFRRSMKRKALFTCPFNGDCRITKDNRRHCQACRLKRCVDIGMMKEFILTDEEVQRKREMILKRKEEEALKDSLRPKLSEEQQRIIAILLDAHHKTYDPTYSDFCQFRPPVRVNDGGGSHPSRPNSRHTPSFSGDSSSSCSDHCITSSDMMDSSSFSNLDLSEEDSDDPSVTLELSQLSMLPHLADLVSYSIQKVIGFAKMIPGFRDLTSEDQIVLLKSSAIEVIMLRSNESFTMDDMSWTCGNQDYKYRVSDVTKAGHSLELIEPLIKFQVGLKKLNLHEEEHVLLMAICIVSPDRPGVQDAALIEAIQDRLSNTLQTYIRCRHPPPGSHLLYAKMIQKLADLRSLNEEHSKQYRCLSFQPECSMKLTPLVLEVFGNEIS

SN12C = assay: Growth inhibition of human SN12C cells assessed as cell growth at 10^-5 M after 48 hrs by sulforhodamine B assay relative to control; assay type: functional; conditions: read-out: Activity; summary of the method: as §1
NCI-H322M = assay: Growth inhibition of human NCI-H322M cells assessed as cell growth at 10^-5 M after 48 hrs by sulforhodamine B assay relative to control; assay type: functional; conditions: read-out: Activity; summary of the method: as §1

Row | SMILES | growth at 10 µM [1] [%] | growth at 10 µM (U-251) [%] | growth at 10 µM [2] [%] | growth at 10 µM (COLO 205) [%] | growth at 10 µM (MDA-MB-435) [%] | Ki (Cathepsin K) [µM] | growth at 10 µM (MOLT-4) [%] | growth at 10 µM (Malme-3M) [%] | growth at 10 µM (786-0) [%] | growth at 10 µM (HCT-15) [%] | Ki [3] [µM] | growth at 10 µM (NCI-H460) [%] | growth at 10 µM (UACC-62) [%] | growth at 10 µM (K562) [%] | Ki (Vitamin D3 receptor) [µM] | growth at 10 µM (SN12C) [%] | growth at 10 µM (NCI-H322M) [%]
1 | Cc1ccc(-c2csc(=N)n2CC(=O)N2CCN(C)CC2)cc1 | 93.1 | 83.9 | 101 | 106 | 83.4 | 8.71 | 76.3 | 128 | 101 | 91.6 | 0.369 | 102 | 72.6 | 82.9 | 17.1 | 93.2 | 104
2 | CC(=O)N1CCN(C(=O)Cn2c(-c3ccccc3)csc2=N)CC1 | 105 | 96.9 | 110 | 99.8 | 105 | 21.9 | 96.2 | 141 | 103 | 94.5 | 2.59 | 110 | 89.6 | 86.8 | 4.66 | 95.8 | 94.4
3 | CN1CCN(C(=O)Cn2c(-c3ccc(Cl)cc3)csc2=N)CC1 | 98 | 91.2 | 106 | 101 | 92.2 | 4.58 | 75.1 | 99.6 | 97 | 93.1 | 0.172 | 101 | 90.2 | 73.1 | 3.66 | 92.8 | 95.9
4 | Cc1ccc(-c2csc(=N)n2CC(=O)N2CCOCC2)cc1 | 94.4 | 91.8 | 118 | 113 | 87.2 | 51.2 | 99.7 | 131 | 97.9 | 98.1 | 3.56 | 108 | 98.1 | 100 | 13.7 | 100 | 111
5 | CN1CCN(C(=O)Cn2c(-c3ccccc3)csc2=N)CC1 | 92.6 | 88.2 | 88.2 | 103 | 104 | 6.22 | 95.2 | 89.1 | 101 | 87.6 | 0.629 | 99.1 | 85.9 | 98.2 | 28.3 | 85.2 | 90.2

From ChEMBL document CHEMBL2434944, “Novel acetamidothiazole derivatives: synthesis and in vitro anticancer evaluation” (Eur J Med Chem, 2013)
